ChEMBL document CHEMBL1208718, “Rational design of a novel peripherally-restricted, orally active CB(1) cannabinoid antagonist containing a 2,3-diarylpyrrole motif” (Bioorg Med Chem Lett, 2010)
pEC50, pIC50: −log10 of the molar value.

Key:
[1] = molecular target: T1, Cannabinoid receptor 2 (Rattus norvegicus) (UniProt Q9QZN9); assay: Binding affinity to CB2 receptor in rat spleen homogenates at 1 uM; format: tissue-based
T1 sequence (whole entry): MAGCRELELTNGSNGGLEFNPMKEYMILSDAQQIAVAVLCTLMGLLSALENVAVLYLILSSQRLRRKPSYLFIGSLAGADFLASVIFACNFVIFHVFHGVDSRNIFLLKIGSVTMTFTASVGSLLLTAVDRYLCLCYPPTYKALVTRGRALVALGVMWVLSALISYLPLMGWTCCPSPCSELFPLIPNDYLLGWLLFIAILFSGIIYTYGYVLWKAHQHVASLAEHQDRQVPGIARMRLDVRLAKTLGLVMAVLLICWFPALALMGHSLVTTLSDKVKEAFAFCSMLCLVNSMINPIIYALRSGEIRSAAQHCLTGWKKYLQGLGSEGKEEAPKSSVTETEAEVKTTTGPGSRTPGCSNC

Cannabinoid receptor 1 [2] = molecular target: Cannabinoid receptor 1 (Rattus norvegicus, UniProt P20272); assay: Binding affinity to CB1 receptor in rat brain synaptosomal membranes; format: cell membranes
Sequence of Cannabinoid receptor 1 (Rattus norvegicus, UniProt P20272) (P20272 whole entry): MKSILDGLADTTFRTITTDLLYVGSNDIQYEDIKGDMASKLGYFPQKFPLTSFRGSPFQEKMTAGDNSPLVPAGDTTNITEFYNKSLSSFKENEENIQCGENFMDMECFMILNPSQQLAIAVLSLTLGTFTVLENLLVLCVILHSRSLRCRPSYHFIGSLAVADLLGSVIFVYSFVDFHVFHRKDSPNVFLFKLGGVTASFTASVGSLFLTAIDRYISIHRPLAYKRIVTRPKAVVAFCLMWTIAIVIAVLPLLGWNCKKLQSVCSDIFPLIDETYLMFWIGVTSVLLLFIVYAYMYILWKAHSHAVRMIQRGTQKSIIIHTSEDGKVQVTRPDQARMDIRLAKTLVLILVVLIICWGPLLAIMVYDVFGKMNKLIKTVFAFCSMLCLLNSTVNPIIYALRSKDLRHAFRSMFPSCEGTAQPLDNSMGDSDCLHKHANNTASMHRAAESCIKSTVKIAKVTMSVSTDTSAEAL

Mus musculus [3] = assay: Ex vivo displacement of [3H]CP-55940 from mouse brain homogenates without cerebellum at 10 mg/kg, iv after 30 mins; format: functional
Method in brief: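 Mice dosed iv at 10 mg/kg and killed by decapitation 30 min later. Brain homogenized without cerebellum, and inhibition of [3H]-CP55940 binding measured in the homogenate.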

Mus musculus [4] = assay: Reversal of CP-55940-induced hypothermia in po dosed mouse at 30 mg/kg, po; format: functional
Method in brief: (§1)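 Mice dosed orally with antagonist, then challenged with CP55940 0.3 mg/kg ip to induce hypothermia. Reversal scored as DE50 (mg/kg po) or as % reversal at a single oral dose.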

Mus musculus [5] = assay: Reversal of CP-55940-induced inhibition of intestinal transit in mouse at 10 mg/kg, po; format: functional; set-up: scale not given: the % may be the effect or the level left
Method in brief: (§2)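 Mice dosed orally with antagonist, then given CP55940 0.15 mg/kg ip to inhibit intestinal transit. Reversal scored as DE50 (mg/kg po) or as % reversal at a single oral dose.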

Mus musculus [6] = assay: Reversal of CP-55940-induced inhibition of intestinal transit in po dosed mouse; format: functional; method in brief: as §2
Cannabinoid receptor 1 [7] = molecular target: T2, Cannabinoid receptor 1 (Homo sapiens, UniProt P21554); assay: Inhibition of human recombinant CB1 receptor expressed in CHO cells; format: cell-based
T2 sequence (P21554 whole entry): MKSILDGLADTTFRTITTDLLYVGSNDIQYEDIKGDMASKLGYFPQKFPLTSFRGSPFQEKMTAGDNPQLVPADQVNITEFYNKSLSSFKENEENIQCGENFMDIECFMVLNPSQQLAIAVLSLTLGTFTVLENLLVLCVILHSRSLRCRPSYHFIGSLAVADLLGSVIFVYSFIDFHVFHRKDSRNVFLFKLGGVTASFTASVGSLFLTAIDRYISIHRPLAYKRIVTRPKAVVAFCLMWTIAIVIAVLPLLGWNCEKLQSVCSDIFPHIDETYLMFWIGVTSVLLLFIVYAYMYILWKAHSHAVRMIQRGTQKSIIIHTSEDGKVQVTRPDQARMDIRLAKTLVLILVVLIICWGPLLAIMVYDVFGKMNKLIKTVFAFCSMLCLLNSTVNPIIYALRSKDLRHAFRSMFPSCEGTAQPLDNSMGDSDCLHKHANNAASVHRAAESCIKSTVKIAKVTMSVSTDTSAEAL

[8] = Cmax in Swiss CD1 mouse at 10 mg/kg, po after 2 hrs; format: ADME, organism-based; set-up: dose 10 mg/kg, route oral; conditions: in vivo
Method in brief: (§3)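 Male Swiss CD1 mice received a single oral 10 mg/kg dose. Drug levels were measured in plasma (ng/mL) and brain (ng/g tissue) over 24 h.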

[9] = Oral bioavailability in Swiss CD1 mouse at 10 mg/kg; conditions: in vivo
[10] = AUC (0 to 24 hrs) ratio in brain to plasma of Swiss CD1 mouse at 10 mg/kg, po; format: ADME, organism-based; set-up: dose 10 mg/kg, route oral
[11] = Drug level in Swiss CD1 mouse brain assessed per gram of tissue at 10 mg/kg, po after 6 hrs; format: ADME, organism-based; set-up: dose 10 mg/kg, route oral; conditions: read-out: Drug uptake; method in brief: as §3
Cannabinoid receptor 1 [12] = molecular target: T2, Cannabinoid receptor 1; assay: Antagonist activity at CB1 receptor in forskolin-stimulated human U373-MG cells assessed as inhibition of CP-55940-induced cAMP accumulation; format: functional, cell-based, U-373MG ATCC
Method in brief: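 Human U373-MG cells; forskolin-stimulated cAMP accumulation was inhibited with CP55940, and the antagonist was tested over a range of concentrations for reversal of that inhibition. The EC50 was derived from the concentration–response.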

Liver microsomes [13] = assay: Metabolic stability in human liver microsomes at 5 uM after 10 mins by HPLC analysis in presence of NADPH; format: ADME, Microsome
Method in brief: (§4)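 Hepatic microsomal fractions from mouse, rat and human were used at 1 mg/mL microsomal protein, with 10 min incubation of substrate.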

[14] = Metabolic stability in mouse liver microsomes at 5 uM after 10 mins by HPLC analysis in presence of NADPH; format: ADME, Microsome; method in brief: as §4
Liver microsomes [15] = assay: Metabolic stability in rat liver microsomes at 5 uM after 10 mins by HPLC analysis in presence of NADPH; format: ADME, Microsome; method in brief: as §4
Mus musculus [16] = assay: Reversal of CP-55940-induced hypothermia in po dosed mouse; format: functional; method in brief: as §1

Row | SMILES | inhibition [1] [%] | pIC50 (Cannabinoid receptor 1 [2]) | inhibition in vivo at 10 mg/kg (Mus musculus [3]) [%] | other results
1 | CS(=O)(=O)CCn1c(C(=O)N2CCC(C(N)=O)(N3CCCCC3)CC2)cc(-c2ccc(Cl)cc2Cl)c1-c1ccc(Cl)cc1 | 26 | 9.40 | 19 | –
2 | CS(=O)(=O)NCCCn1c(C(=O)N2CCC(C(N)=O)(N3CCCCC3)CC2)cc(-c2ccc(Cl)cc2Cl)c1-c1ccc(Cl)cc1 | 16 | 8.85 | 18 | Activity (Mus musculus [4]): 1%; Activity (Mus musculus [5]): 51%
3 | Cn1c(C(=O)N2CCC(C(N)=O)(N3CCOCC3)CC2)cc(-c2ccc(Cl)cc2Cl)c1-c1ccc(Cl)cc1 | 42 | 7.47 | 32 | –
4 | CC1(C)CCN(C2(C(N)=O)CCN(C(=O)c3cc(-c4ccc(Cl)cc4Cl)c(-c4ccc(Cl)cc4)n3CCCNS(C)(=O)=O)CC2)CC1 | 27 | 8.37 | 33 | Activity (Mus musculus [4]): 0%; ED50 (Mus musculus [6]): 4.1 mg/kg
5 | CS(=O)(=O)NCCCn1c(C(=O)N2CCC(C(N)=O)(N3CCC(F)(F)CC3)CC2)cc(-c2ccc(Cl)cc2Cl)c1-c1ccc(Cl)cc1 | 39 | 9.00 | 28 | pIC50 (Cannabinoid receptor 1 [7]): 8.85; Cmax [8]: 570 ng/mL; bioavailability [9]: 37%; Kp [10]: 0.01; concentration at 6 h [11]: 6.4 ng/g; Activity (Mus musculus [4]): 0%; pEC50 (Cannabinoid receptor 1 [12]): 7.82; Stability (Liver microsomes [13]): Stable; ED50 (Mus musculus [6]): 2.4 mg/kg; Stability [14]: Stable; Stability (Liver microsomes [15]): Stable
6 | Cn1c(C(=O)N2CCC(C(N)=O)(c3ccccc3)CC2)cc(-c2ccc(Cl)cc2Cl)c1-c1ccc(Cl)cc1 | 17 | 9.15 | 86 | –
7 | Cn1c(C(=O)N2CCC(C(N)=O)(N3CCCCC3)CC2)cc(-c2ccc(Cl)cc2Cl)c1-c1ccc(Cl)cc1 | 48 | 9.70 | 96 | –
8 | CC(C)(CCCn1c(C(=O)N2CCC(C(N)=O)(N3CCCCC3)CC2)cc(-c2ccc(Cl)cc2Cl)c1-c1ccc(Cl)cc1)C(=O)O | 52 | 6.80 | – | –
9 | NC(=O)C1(N2CCCCC2)CCN(C(=O)c2cc(-c3ccc(Cl)cc3Cl)c(-c3ccc(Cl)cc3)n2CCC(=O)O)CC1 | 14 | 6.74 | – | –
10 | N#CCCn1c(C(=O)N2CCC(C(N)=O)(N3CCCCC3)CC2)cc(-c2ccc(Cl)cc2Cl)c1-c1ccc(Cl)cc1 | 18 | 8.10 | 39 | –
11 | Cc1c(C(=O)NN2CCCCC2)nn(-c2ccc(Cl)cc2Cl)c1-c1ccc(Cl)cc1 [RIMONABANT] | 66 | – | 100 | ED50 (Mus musculus [16]): 0.6 mg/kg; ED50 (Mus musculus [6]): 1 mg/kg
